# Source: article PMC7606739 (FASEB journal : official publication of the Federation of …, 2020)
# Tests used:
# [1] = target: T1, zebrafish 12-LOX (zf12-LOX, Alox12) (Danio rerio, UniProt A0ACM8Q0F4); test: UV-Vis lipoxygenase rate assay; type: biochemical
# T1 sequence (A0ACM8Q0F4 1-670): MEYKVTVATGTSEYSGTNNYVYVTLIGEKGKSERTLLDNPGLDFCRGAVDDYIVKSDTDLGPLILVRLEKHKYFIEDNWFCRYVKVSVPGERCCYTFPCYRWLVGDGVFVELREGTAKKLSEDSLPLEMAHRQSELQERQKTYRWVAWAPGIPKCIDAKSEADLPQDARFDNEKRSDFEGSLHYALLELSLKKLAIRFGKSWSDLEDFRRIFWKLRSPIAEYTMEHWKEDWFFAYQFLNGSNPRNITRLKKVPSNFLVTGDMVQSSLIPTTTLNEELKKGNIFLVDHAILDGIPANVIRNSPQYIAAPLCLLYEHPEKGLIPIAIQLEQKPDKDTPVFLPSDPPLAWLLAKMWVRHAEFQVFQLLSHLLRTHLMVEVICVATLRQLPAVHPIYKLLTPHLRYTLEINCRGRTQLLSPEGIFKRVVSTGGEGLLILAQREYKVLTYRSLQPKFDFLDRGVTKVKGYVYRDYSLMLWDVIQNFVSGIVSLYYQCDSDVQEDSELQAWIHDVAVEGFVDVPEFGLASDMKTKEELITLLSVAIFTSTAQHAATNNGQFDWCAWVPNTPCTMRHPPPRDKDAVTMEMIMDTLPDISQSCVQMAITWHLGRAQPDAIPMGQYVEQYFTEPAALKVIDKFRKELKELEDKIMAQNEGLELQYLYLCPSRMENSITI
# Method in brief: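 N-terminal 6xHis-tagged zf12-LOX, expressed from a pFastBac construct, purified on nickel-iminodiacetic acid agarose (>90% pure by SDS-PAGE). Reaction in 25 mM HEPES (pH 8.00), 0.01% Triton X-100, 10 μM arachidonic acid, run as a steady-state kinetic UV-Vis assay. Enzymatic rate measured at six inhibitor concentrations in triplicate; IC50 from a hyperbolic saturation curve fit of rate versus concentration.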
# [2] = target: T2, human 12-LOX (Human ALOX12) (Homo sapiens, UniProt P18054); test: biochemical
# T2 sequence (P18054 1-663): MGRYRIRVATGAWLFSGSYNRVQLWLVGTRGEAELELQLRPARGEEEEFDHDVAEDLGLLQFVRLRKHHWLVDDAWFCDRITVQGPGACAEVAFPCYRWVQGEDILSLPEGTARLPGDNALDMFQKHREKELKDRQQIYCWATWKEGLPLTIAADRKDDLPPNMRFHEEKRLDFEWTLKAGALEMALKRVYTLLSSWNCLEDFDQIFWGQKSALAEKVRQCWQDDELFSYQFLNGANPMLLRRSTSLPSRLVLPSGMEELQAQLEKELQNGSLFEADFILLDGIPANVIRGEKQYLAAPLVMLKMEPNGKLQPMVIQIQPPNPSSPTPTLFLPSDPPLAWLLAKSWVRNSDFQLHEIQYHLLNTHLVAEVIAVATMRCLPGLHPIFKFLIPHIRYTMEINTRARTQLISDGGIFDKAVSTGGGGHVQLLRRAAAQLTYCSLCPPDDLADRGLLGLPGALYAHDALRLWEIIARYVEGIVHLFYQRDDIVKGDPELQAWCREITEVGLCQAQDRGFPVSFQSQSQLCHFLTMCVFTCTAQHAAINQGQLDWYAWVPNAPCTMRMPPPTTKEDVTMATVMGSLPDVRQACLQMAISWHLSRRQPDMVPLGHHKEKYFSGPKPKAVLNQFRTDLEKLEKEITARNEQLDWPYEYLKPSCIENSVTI
smiles,measurement,setting,value
CNc1oc(-c2cccc3ccccc23)nc1C#N [ML351],IC50,[1],> 100 µM
same,IC50,[2],> 50 µM
